The logP is the decadic logarithm of the partition coefficient of the neutral form, usually between octanol and water. What is called Ki is a measure of affinity in units of concentration, obtained from inhibition or displacement. Low readings indicate tighter binding, high ones weaker binding.

Series [1] can be described thus: Partition coefficient (logP). The series is classed as physicochemical. To be noted: octanol/water. The gist of the method:
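Lipophilicity (log P) estimated by HPLC analysis.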

The target of series [2] is Glutamate NMDA receptor. Kind of series: In vitro binding to N-methyl-D-aspartate glutamate receptor using [3H]MK-801 (1 nM) and rat brain membrane suspensions. The gist of the method:
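Test compounds displaced the radioligand, and IC₅₀ values were read from displacement curves. Ki was calculated from IC₅₀ by the Cheng–Prusoff method. Values are means of at least three experiments, with standard deviation.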

Molecule `Cc1cc(C)cc(N(C)C(=N)Nc2cccc3ccccc23)c1` yielded a logP in series [1] of 2.94. Besides, in series [2], the Ki came out at 21.9 nM.
In the same order, the values of `CN(C(=N)Nc1cccc2ccccc12)c1cccc(I)c1` are 2.94 and 4.65 nM.
In series [1], `COc1cccc(N(C)C(=N)Nc2cccc3ccccc23)c1` displayed a logP of 2.26. Besides, the Ki in series [2] was determined as 43.5 nM.
The molecule `CSc1ccc(Cl)c(NC(=N)N(C)c2cccc(I)c2)c1` showed a logP in series [1] of 2.91. The same molecule had a Ki in series [2] of 3.48 nM.
On to `CSc1ccc(Cl)c(NC(=N)N(C)c2cccc(F)c2)c1`, for which the logP in series [1] came out at 2.34.
`COc1cccc(N(C)C(=N)Nc2cc(SC)ccc2Cl)c1` returned a logP in series [1] of 2.34. This molecule gave a Ki in series [2] of 5.2 nM.
`CN(C(=N)Nc1cccc2ccccc12)c1cccc(F)c1` showed a logP in series [1] of 2.31. Also, the affinity in series [2] corresponds to a Ki of 839 nM.
For `CSc1ccc(Cl)c(NC(=N)N(C)c2cc(C)cc(C)c2)c1`, in that order: 3.12 and 14 nM.
In series [1], `CCc1cccc(N(C)C(=N)Nc2cc(SC)ccc2Cl)c1` registered a lipophilicity (logP) of 3. Further, in series [2], the inhibitory constant (Ki) came to 6.28 nM.
For the molecule `CSc1cccc(N(C)C(=N)Nc2cc(SC)ccc2Cl)c1` [CNS-5161], the logP in series [1] is 2.68. Besides, in series [2], the Ki came to 1.87 nM.

The values above are taken from ChEMBL document CHEMBL1135142, “Synthesis and in vitro evaluation of N,N'-diphenyl and N-naphthyl-N'-phenylguanidines as N-methyl-D-aspartate receptor ion-channel ligands” (Bioorg Med Chem Lett, 2002).
